Laboratory results: ChEMBL document CHEMBL1149249 (J Med Chem, 2004)

Columns and labels:
Adenosine receptor A2a = Adenosine receptor A2a (Rattus norvegicus, UniProt P30543); experiment: Displacement of [3H]ZM241385 from adenosine A2A receptor in rat brain membrane; assay type: cell membranes
Adenosine receptor A1 = molecular target: T1, Adenosine receptor A1 (Rattus norvegicus, UniProt P25099); experiment: Displacement of [3h]DPCPX from adenosine A receptor in rat cerebral cortex membrane
T1 sequence (P25099 whole entry): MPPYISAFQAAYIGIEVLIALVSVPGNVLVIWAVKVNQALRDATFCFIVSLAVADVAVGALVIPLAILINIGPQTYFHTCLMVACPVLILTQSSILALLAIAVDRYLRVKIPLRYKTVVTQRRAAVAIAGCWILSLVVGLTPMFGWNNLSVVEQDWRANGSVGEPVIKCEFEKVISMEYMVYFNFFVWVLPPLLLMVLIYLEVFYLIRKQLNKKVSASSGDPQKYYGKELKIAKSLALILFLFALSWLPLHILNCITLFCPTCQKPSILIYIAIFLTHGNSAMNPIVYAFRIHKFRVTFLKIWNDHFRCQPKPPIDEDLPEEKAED

Mus musculus [1] = experiment: Reduction of haloperidol-induced catalepsy in orally dosed CD1 mouse; assay type: functional; conditions: CD1, po
How it was run: (§1)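 Male CD-1 mice (25–30 g) received haloperidol 3 mg/kg sc. Bar test used a 4.5 cm high, 1 cm bar with a 120 s cutoff, measured every 30 min. Once baseline catalepsy was stable (about 3 h), compound or vehicle was given by oral gavage. Catalepsy was then scored every 30 min for 2 h. Analysis was one-way ANOVA with Dunnett's post hoc test.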

Rattus norvegicus = experiment: Reduction of haloperidol-induced catalepsy in orally dosed Sprague-Dawley rat; assay type: functional; conditions: po
How it was run: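 Male Sprague–Dawley rats (225–275 g) were given haloperidol 1 mg/kg, with bar tests every 30 min (1 cm bar, 10 cm high, 120 s maximum). After a stable cataleptic baseline at about 3 h, compound or vehicle was dosed by oral gavage. The bar test was repeated every 30 min for 2 h. Data were analyzed by one-way ANOVA with Dunnett's test.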

[2] = Metabolic stability in rat liver microsomes at 2 uM after 15 mins; assay type: ADME, Microsome; conditions: read-out: Stability
How it was run: (§2)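 Test compound at 2 μM final was incubated at 37 °C with shaking in Sprague–Dawley rat liver microsomes in 66 mM potassium phosphate pH 7.4. An NADP+/glucose-6-phosphate/MgCl2/G6P dehydrogenase regenerating system was present. Aliquots taken at 0, 15, 30 and 60 min were quenched in acetonitrile containing DPCPX internal standard. Percent parent remaining was measured by LC/MS.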

[3] = Metabolic stability in rat liver microsome at 2 uM after 30 mins; assay type: ADME; conditions: liver microsomes, read-out: Stability; how it was run: as §2
[4] = Metabolic stability in rat liver microsome at 2 uM after 60 mins; assay type: ADME; conditions: liver microsomes, read-out: Stability; how it was run: as §2
Mus musculus [5] = experiment: Reduction of haloperidol-induced catalepsy in CD1 mouse within 30 mins at 3 mg/kg, po; assay type: functional; parameters: scale not given: the % may be the effect or the level left; how it was run: as §1

Chain of Adenosine receptor A2a (P30543 whole entry): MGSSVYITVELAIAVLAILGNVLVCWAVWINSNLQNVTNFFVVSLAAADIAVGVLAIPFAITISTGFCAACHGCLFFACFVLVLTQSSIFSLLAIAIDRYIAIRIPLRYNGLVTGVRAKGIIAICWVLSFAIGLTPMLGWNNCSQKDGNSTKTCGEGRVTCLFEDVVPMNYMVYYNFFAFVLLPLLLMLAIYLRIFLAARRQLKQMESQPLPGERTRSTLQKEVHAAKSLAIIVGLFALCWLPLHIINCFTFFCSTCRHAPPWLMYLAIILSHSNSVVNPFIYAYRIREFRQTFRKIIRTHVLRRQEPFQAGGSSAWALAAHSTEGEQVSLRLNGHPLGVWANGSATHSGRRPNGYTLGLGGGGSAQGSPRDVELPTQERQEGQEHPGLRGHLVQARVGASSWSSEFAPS

Structure (SMILES) | Ki (Adenosine receptor A2a) | Ki (Adenosine receptor A1) | remaining at 0.25 h, 2 µM [2] [%] | remaining at 0.5 h, 2 µM [3] [%] | remaining at 1 h, 2 µM [4] [%] | ED50 (Mus musculus [1]) [mg/kg] | ED50 (Rattus norvegicus) [mg/kg] | Activity (Mus musculus [5]) [%]
Nc1nc(NC[C@H]2CCCN2Cc2c(F)cccc2F)nc2nc(-c3ccco3)nn12 | 3.6 nM (antagonist) | 427 nM (antagonist) | – | – | – | 10 | 10 | –
Cn1nc(C(F)(F)F)c(CN2CCN(c3nc(N)n4nc(-c5ccco5)nc4n3)CC2)c1Cl | – | – | 14 | – | – | 3 | 3 | –
Nc1nc(N2CCN3CCC[C@@H]3C2)nc2nc(-c3ccco3)nn12 | 30 nM (antagonist) | 1200 nM | 67 | 75 | 61 | – | – | –
Nc1nc(N2CCN3CCC[C@H]3C2)nc2nc(-c3ccco3)nn12 | 46 nM (antagonist) | > 500 nM | 69 | 54 | 36 | – | – | –
Nc1nc(N2CCN3C[C@@H](COc4ccc5ncccc5c4)CC[C@H]3C2)nc2nc(-c3ccco3)nn12 | 0.6 nM (antagonist) | 3500 nM | 42 | 25 | 16 | – | – | –
Nc1nc(N2CCN3[C@@H](CO)CCC[C@H]3C2)nc2nc(-c3ccco3)nn12 (racemic) | 3 nM (antagonist) | 1300 nM | – | – | – | – | – | –
Nc1nc(N2CCN3[C@@H](CO)CCC[C@H]3C2)cc2nc(-c3ccco3)nn12 (racemic) | 110 nM (antagonist) | > 500 nM | – | – | – | – | – | –
Nc1nc(N2CCN3CCCCC3C2)cc2nc(-c3ccco3)nn12 (racemic) | 140 nM (antagonist) | > 500 nM | – | – | – | – | – | –
Nc1nc(NC[C@@H]2CC[C@@H]3CN(c4ncccn4)CCN3C2)nc2nc(-c3ccco3)nn12 (racemic) | 0.3 nM (antagonist) | 1600 nM | 89 | 65 | 43 | – | – | –
Nc1nc(N2CCN3C[C@@H](COc4ccccc4)CC[C@H]3C2)nc2nc(-c3ccco3)nn12 (racemic) | 21 nM (antagonist) | > 500 nM | – | – | – | – | – | –
Nc1nc(N2CCN3C[C@@H](COc4cccc(F)c4)CC[C@H]3C2)nc2nc(-c3ccco3)nn12 (racemic) | 0.2 nM (antagonist) | 3300 nM | 57 | 36 | 12 | – | – | –
NC[C@H]1CC[C@H]2CN(c3nc(N)n4nc(-c5ccco5)nc4n3)CCN2C1 (racemic) | 16 nM (antagonist) | > 500 nM | – | – | – | – | – | –
Nc1nc(N2CCN3CCCCC3C2)nc2nc(-c3ccco3)nn12 (racemic) | 12 nM (antagonist) | 860 nM (antagonist) | – | – | – | – | – | –

Continued, in another order:

Ki (Adenosine receptor A2a) | Ki (Adenosine receptor A1) | remaining at 0.25 h, 2 µM [2] [%] | remaining at 0.5 h, 2 µM [3] [%] | remaining at 1 h, 2 µM [4] [%] | Structure (SMILES) | ED50 (Mus musculus [1]) [mg/kg] | ED50 (Rattus norvegicus) [mg/kg] | Activity (Mus musculus [5]) [%]
71 nM (antagonist) | 6100 nM | – | – | – | Nc1nc(N2CCN3C[C@H](CO)CC[C@H]3C2)nc2nc(-c3ccco3)nn12 (racemic) | – | – | –
96 nM (antagonist) | > 500 nM | 100 | 100 | 85 | Nc1nc(N2CCN3C[C@@H](CO)CC[C@H]3C2)cc2nc(-c3ccco3)nn12 (racemic) | – | – | >50
230 nM (antagonist) | > 500 nM | 97 | 81 | 51 | Nc1cc(N2CCN3C[C@@H](CO)CC[C@H]3C2)nc2nc(-c3ccco3)nn12 (racemic) | – | – | –
38 nM (antagonist) | > 500 nM | – | – | – | Nc1cc(N2CCN3CCCCC3C2)nc2nc(-c3ccco3)nn12 (racemic) | – | – | –
240 nM (antagonist) | > 1000 nM | – | – | – | Nc1nc(N2CCN3C[C@H](CO)CC[C@H]3C2)cc2nc(-c3ccco3)nn12 (racemic) | – | – | –
45 nM (antagonist) | 660 nM (antagonist) | 100 | 100 | 100 | Nc1nc(N2CCN3C[C@@H](CO)CC[C@H]3C2)nc2nc(-c3ccco3)nn12 (racemic) | – | – | >50
860 nM (antagonist) | > 1000 nM | – | – | – | Nc1cc(N2CCN3C[C@H](CO)CC[C@H]3C2)nc2nc(-c3ccco3)nn12 (racemic) | – | – | –
610 nM (antagonist) | > 500 nM | – | – | – | Nc1cc(N2CCN3[C@@H](CO)CCC[C@H]3C2)nc2nc(-c3ccco3)nn12 (racemic) | – | – | –
